Results as given in ChEMBL document CHEMBL3763121, “Synthesis, biological evaluation and structural analysis of novel peripherally active morphiceptin analogs” (Bioorg Med Chem, 2016).
Activity calls are given as the source filed them. The rule behind the calls is not given here. Where a SMILES comes first, the peptide text is derived from it.

Columns and labels:
[1] = molecular target: T1, Mu-type opioid receptor (Homo sapiens, UniProt P35372); experiment: Agonist activity at human recombinant MOR expressed in CHO cells by calcium mobilization assay; type: functional, cell-based
T1 sequence (P35372 whole entry): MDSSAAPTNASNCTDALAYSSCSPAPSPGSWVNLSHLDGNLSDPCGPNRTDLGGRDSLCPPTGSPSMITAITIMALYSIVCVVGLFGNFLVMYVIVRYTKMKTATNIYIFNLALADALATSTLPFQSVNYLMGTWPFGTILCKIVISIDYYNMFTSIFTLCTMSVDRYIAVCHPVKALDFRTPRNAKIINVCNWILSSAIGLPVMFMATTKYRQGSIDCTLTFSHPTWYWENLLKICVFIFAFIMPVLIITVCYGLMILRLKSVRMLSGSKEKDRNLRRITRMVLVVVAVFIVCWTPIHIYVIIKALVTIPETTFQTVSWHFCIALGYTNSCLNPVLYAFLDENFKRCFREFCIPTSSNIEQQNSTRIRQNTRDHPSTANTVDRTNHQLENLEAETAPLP

[2] = molecular target: Mu-type opioid receptor (Rattus norvegicus, UniProt P33535); experiment: Displacement of [3H]DAMGO from MOR in Wistar rat brain homogenate by scintillation counting analysis; type: tissue-based
Mu-type opioid receptor (Rattus norvegicus, UniProt P33535), sequence (P33535 whole entry): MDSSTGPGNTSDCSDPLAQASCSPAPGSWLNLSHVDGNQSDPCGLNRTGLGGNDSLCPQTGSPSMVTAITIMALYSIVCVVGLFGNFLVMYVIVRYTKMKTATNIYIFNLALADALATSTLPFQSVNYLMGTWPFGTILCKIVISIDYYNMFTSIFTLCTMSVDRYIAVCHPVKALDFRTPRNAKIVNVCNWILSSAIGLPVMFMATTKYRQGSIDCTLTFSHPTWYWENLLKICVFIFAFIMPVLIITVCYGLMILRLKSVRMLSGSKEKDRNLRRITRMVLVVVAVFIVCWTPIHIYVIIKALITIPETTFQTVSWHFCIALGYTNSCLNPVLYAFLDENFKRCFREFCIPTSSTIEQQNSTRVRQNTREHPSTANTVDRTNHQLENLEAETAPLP
How it was run: (§1)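 Competitive radioligand displacement in brain homogenates from adult male Wistar rats: [3H]DAMGO for MOR, [3H][Ile5,6]deltorphin-2 for DOR. IC50 read from logarithmic dose–displacement curves and converted to Ki. Three independent experiments, each in duplicate.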

[3] = molecular target: Kappa-type opioid receptor (Cavia porcellus, UniProt P41144); experiment: Displacement of [3H]nor-BNI from KOR in Dunkin Hartley guinea pig brain homogenate by scintillation counting analysis; type: tissue-based
Kappa-type opioid receptor (Cavia porcellus, UniProt P41144), sequence (P41144 whole entry): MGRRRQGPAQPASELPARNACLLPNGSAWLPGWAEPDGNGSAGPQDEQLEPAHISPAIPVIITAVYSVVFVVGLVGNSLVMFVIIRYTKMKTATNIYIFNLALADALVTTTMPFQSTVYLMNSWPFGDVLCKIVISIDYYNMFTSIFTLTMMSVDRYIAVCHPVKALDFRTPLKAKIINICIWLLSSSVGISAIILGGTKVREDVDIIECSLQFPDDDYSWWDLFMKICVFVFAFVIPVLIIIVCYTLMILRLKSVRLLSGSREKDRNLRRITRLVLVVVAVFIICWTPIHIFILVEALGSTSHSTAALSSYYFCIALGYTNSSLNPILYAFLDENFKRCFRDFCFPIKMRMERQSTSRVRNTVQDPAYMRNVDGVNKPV
How it was run: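 KOR affinity measured by competitive displacement of [3H]nor-BNI in guinea pig brain membranes. IC50 taken from logarithmic dose–displacement curves and converted to Ki. Three independent experiments run in duplicate.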

[4] = molecular target: Delta-type opioid receptor (Rattus norvegicus, UniProt P33533); experiment: Displacement of [3H][Ile5,6]deltorphin-2 from DOR in Wistar rat brain homogenate by scintillation counting analysis; type: tissue-based; how it was run: as §1
Delta-type opioid receptor, sequence (P33533 whole entry): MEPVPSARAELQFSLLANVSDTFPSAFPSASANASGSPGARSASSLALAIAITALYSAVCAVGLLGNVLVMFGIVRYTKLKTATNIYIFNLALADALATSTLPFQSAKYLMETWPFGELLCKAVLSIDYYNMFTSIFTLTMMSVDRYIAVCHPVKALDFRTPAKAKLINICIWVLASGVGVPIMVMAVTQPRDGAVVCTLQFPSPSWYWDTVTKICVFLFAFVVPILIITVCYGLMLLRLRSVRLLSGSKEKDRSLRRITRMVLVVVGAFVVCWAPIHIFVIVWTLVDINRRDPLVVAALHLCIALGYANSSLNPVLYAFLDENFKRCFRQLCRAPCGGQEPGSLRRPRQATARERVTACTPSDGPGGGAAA

[5] = molecular target: T2, Kappa-type opioid receptor (Homo sapiens, UniProt P41145); experiment: Intrinsic activity at human recombinant KOR expressed in CHO cells at 1 uM by calcium mobilization assay relative to dynorphin A; type: functional, cell-based
T2 sequence (P41145 whole entry): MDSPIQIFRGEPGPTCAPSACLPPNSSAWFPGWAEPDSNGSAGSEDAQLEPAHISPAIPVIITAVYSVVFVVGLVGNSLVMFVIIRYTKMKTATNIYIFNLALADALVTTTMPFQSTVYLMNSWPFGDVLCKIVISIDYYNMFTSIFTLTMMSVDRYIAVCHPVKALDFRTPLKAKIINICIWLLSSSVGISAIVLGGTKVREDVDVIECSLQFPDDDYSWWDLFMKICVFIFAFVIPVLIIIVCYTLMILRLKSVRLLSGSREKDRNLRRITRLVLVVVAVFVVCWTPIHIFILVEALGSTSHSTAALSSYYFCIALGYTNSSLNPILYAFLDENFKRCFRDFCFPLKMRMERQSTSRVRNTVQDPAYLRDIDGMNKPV

[6] = molecular target: T2, Kappa-type opioid receptor; experiment: Agonist activity at human recombinant KOR expressed in CHO cells by calcium mobilization assay; type: functional, cell-based
How it was run: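 CHO cells stably co-expressing human recombinant KOR and the C-terminally modified chimeric G protein Gαqi5. Calcium mobilization read-out. Concentration–response curves fitted with a sigmoidal equation that includes baseline, Emax and Hill coefficient. Potency reported as pEC50, the negative log molar concentration giving 50% of the maximal effect. Efficacy reported as intrinsic activity, the ligand Emax relative to the standard agonist Emax.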

[7] = molecular target: Delta-type opioid receptor (Homo sapiens) (UniProt P41143); experiment: Agonist activity at human recombinant DOR expressed in CHO cells at 1 uM by calcium mobilization assay; type: functional, cell-based
Delta-type opioid receptor (Homo sapiens), sequence (P41143 whole entry): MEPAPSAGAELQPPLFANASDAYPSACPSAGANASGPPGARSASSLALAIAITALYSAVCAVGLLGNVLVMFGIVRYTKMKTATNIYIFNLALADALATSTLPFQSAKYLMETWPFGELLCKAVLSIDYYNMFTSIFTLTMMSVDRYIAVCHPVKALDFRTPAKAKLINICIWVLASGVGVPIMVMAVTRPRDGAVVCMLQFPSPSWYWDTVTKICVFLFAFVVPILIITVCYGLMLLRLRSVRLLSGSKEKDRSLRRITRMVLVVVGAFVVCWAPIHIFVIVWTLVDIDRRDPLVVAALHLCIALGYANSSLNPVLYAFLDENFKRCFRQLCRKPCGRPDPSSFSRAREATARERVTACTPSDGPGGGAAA

[8] = Retention time of compound by RP-HPLC analysis; type: physicochemical
How it was run: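 Solvent A was 0.1% TFA in water and B was 80% acetonitrile with 0.1% TFA. Linear gradient of 0–100% B over 50 min at 1 ml/min.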

[9] = molecular target: T2, Kappa-type opioid receptor; experiment: Agonist activity at human recombinant KOR expressed in CHO cells at 1 uM by calcium mobilization assay; type: functional, cell-based
[10] = molecular target: T1, Mu-type opioid receptor; experiment: Agonist activity at human recombinant MOR expressed in CHO cells at 1 uM by calcium mobilization assay; type: functional, cell-based

| Compound | EC50 [1] | Ki [2] | Ki [3] | Ki [4] | Intrinsic activity [5] | EC50 [6] | Activity [7] | Retention_time [8] | Activity [9] | Activity [10] |
| --- | --- | --- | --- | --- | --- | --- | --- | --- | --- | --- |
| NC(=O)[C@H]1CC(F)(F)CN1C(=O)[C@H](Cc1ccccc1)NC(=O)[C@@H]1CC(F)(F)CN1C(=O)[C@@H](N)Cc1ccc(O)cc1 | 4.68 nM | 0.37 nM | 386 nM | > 1000 nM | 0.84 | 813 nM | inactive | 14.99 min |  |  |
| NC(=O)[C@@H]1CCCN1C(=O)[C@H](Cc1ccccc1)NC(=O)[C@@H]1CCCN1C(=O)[C@@H](N)Cc1ccc(O)cc1 [MORPHICEPTIN] (H-YPFP-NH2) | 741 nM | 36.4 nM | > 1000 nM | > 1000 nM |  |  | inactive |  | inactive |  |
| C[C@H](NC(=O)[C@@H](N)Cc1ccc(O)cc1)C(=O)N[C@@H](Cc1ccccc1)C(=O)NCC(=O)N[C@@H](Cc1ccc(O)cc1)C(=O)N1CCC[C@H]1C(=O)N[C@@H](CO)C(N)=O |  |  |  |  |  |  |  |  | inactive |  |
| NC(=O)[C@@H]1CCCN1C(=O)[C@H](Cc1ccccc1)NC(=O)[C@H]1CC(F)(F)CN1C(=O)[C@@H](N)Cc1ccc(O)cc1 |  | > 1000 nM | > 1000 nM | > 1000 nM |  |  | inactive | 14.1 min | inactive | inactive |
| CC1(C)SSC(C)(C)[C@@H](NC(=O)[C@@H](N)Cc2ccc(O)cc2)C(=O)NCC(=O)N[C@@H](Cc2ccccc2)C(=O)N[C@H]1C(=O)O |  |  |  |  |  |  |  |  | inactive |  |
| NC(=O)[C@@H]1CC(F)(F)CN1C(=O)[C@H](Cc1ccccc1)NC(=O)[C@@H]1CC(F)(F)CN1C(=O)[C@@H](N)Cc1ccc(O)cc1 | 398 nM | 106 nM | > 1000 nM | > 1000 nM |  |  | inactive | 14.56 min | inactive |  |
| NC(=O)[C@H]1CC(F)(F)CN1C(=O)[C@H](Cc1ccccc1)NC(=O)[C@@H]1CCCN1C(=O)[C@@H](N)Cc1ccc(O)cc1 | 20.4 nM | 13.3 nM | > 1000 nM | > 1000 nM |  |  | inactive | 14.22 min |  |  |
